Reference: ChEMBL document CHEMBL4834405, “Structure-Based Design of High-Affinity Macrocyclic FKBP51 Inhibitors” (J Med Chem, 2021)
pKd: −log10 of the molar value.

Legend:
[1] = (§1) Selectivity ratio of Kd for displacement of fluorescent tracer 5-(3-(4-((1S,5S,6S)-10-(3,5-dichlorophenylsulfonyl)-2-oxo-3-(pyridin-3-ylmethyl)-3,10-diazabicyclo[4.3.1]decan-5-yl)-1H-1,2,3-triazol-1-yl)propylcarbamoyl)-2-(6-(dimethylamino)-3-(dimethyliminio)-3H-xanthen-9-yl)benzoate from recombinant full length C-terminal FLAG-tagged FKBP12.6 (unknown origin) to Kd for displacement of fluorescent tracer 5-(3-(4-((1S,5S,6S)-10-(3,5-dichlorophenylsulfonyl)-2-oxo-3-(pyridin-3-ylmethyl)-3,10-diazabicyclo[4.3.1]decan-5-yl)-1H-1,2,3-triazol-1-yl)propylcarbamoyl)-2-(6-(dimethylamino)-3-(dimethyliminio)-3H-xanthen-9-yl)benzoate from recombinant full length C-terminal FLAG-tagged FKBP51 (unknown origin)
[2] = target: T1, Peptidyl-prolyl cis-trans isomerase FKBP4 (Homo sapiens, UniProt Q02790); experiment: (§2) Displacement of fluorescent tracer 5-(3-(4-((1S,5S,6S)-10-(3,5-dichlorophenylsulfonyl)-2-oxo-3-(pyridin-3-ylmethyl)-3,10-diazabicyclo[4.3.1]decan-5-yl)-1H-1,2,3-triazol-1-yl)propylcarbamoyl)-2-(6-(dimethylamino)-3-(dimethyliminio)-3H-xanthen-9-yl)benzoate from recombinant full length C-terminal FLAG-tagged FKBP52 (unknown origin) expressed in Escherichia coli BL21 (DE3) cells incubated for 30 mins by fluorescence polarisation competition binding assay
T1 sequence (Q02790 whole entry): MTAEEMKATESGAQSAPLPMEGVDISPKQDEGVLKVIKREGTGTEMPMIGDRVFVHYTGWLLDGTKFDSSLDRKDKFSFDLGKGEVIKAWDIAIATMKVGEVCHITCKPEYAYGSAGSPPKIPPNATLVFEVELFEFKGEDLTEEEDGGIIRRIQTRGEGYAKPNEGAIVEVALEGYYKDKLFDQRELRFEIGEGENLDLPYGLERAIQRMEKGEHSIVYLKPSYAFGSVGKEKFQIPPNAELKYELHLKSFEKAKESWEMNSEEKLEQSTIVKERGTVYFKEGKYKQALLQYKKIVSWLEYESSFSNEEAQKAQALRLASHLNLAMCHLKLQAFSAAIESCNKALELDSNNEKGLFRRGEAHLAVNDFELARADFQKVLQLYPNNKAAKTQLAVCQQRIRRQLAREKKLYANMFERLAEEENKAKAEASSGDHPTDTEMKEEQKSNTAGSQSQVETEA
In short: (§3)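 Competitive FP in 150 mM NaCl, 20 mM HEPES pH 8.0, 0.002% Triton X-100. Ligand 1:1 serially diluted in DMSO and premixed with fluorescent tracer, tracer working solution 11.9 nM (FKBP12.6, 51FK1, 52FK1) or 5.95 nM (FKBP12) before final 10-fold dilution into protein. 30 min at room temperature, read at ex/em 535/590 nm. Weighted SD from at least two independent runs.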

[3] = target: Peptidyl-prolyl cis-trans isomerase FKBP1B (Homo sapiens, UniProt P68106); experiment: as §2, with “FKBP12.6” for “FKBP52”, “competition” for “competition binding”; in short: as §3
[4] = target: T2, Peptidyl-prolyl cis-trans isomerase FKBP5 (Homo sapiens, UniProt Q13451); experiment: as §2, with “FKBP51” for “FKBP52”
T2 sequence (Q13451 whole entry): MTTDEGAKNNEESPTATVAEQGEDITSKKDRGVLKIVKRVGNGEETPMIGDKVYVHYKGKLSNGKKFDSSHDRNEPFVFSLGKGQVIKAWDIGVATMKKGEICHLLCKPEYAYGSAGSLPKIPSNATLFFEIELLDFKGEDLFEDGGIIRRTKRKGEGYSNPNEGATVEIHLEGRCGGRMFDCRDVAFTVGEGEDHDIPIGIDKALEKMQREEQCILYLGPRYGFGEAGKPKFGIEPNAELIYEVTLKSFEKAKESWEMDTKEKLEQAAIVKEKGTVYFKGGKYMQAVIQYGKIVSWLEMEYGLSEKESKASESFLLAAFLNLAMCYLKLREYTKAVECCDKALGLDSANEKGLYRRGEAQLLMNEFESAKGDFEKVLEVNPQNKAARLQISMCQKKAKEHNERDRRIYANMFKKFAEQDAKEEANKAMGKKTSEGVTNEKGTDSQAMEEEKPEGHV

[5] = as §1, with “FKBP52” for “FKBP12.6”
[6] = target: T2, Peptidyl-prolyl cis-trans isomerase FKBP5; experiment: Binding affinity to FKBP51 FK1 domain (unknown origin) assessed as dissociation constant at 25 degreeC by isothermal titration calorimetric analysis
In short: (§4)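 FKBP51 FK1 domain, ITC at 25 °C in 20 mM HEPES pH 8.0, 20 mM NaCl. Standard setup: 10 μM protein in cell with 0.5% DMSO, 100 μM ligand in syringe. Reverse setup for poorly soluble ligand: 10 μM ligand in cell with 5% DMSO, 100 μM protein in syringe. 18 × 2 μL injections, one-site binding fit, triplicates, weighted SD that includes fit errors.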

[7] = as §1, with “FJBP12” for “FKBP12.6 (unknown origin)”
[8] = target: T3, Peptidyl-prolyl cis-trans isomerase FKBP5 (Homo sapiens) (UniProt Q13451); experiment: Binding affinity to FKBP51 FK1 domain (unknown origin) assessed as gibbs free energy change by isothermal titration calorimetric analysis; in short: as §4
T3 sequence (whole entry): T2 sequence (Q13451 whole entry)

[9] = target: Peptidyl-prolyl cis-trans isomerase FKBP1A (Homo sapiens, UniProt P62942); experiment: as §2, with “FKBP12” for “FKBP52”, “([…])” for “(DE3)”; in short: as §3
[10] = target: T3, Peptidyl-prolyl cis-trans isomerase FKBP5 (Homo sapiens); experiment: Binding affinity to FKBP51 FK1 domain (unknown origin) assessed as change in enthalpy by isothermal titration calorimetric analysis; in short: as §4

Peptidyl-prolyl cis-trans isomerase FKBP1B, sequence (P68106 whole entry): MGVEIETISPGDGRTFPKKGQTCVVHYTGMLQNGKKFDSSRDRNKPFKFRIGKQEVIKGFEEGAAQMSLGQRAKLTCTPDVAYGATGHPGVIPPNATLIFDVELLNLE
Peptidyl-prolyl cis-trans isomerase FKBP1A, sequence (P62942 whole entry, the tested form may be a part): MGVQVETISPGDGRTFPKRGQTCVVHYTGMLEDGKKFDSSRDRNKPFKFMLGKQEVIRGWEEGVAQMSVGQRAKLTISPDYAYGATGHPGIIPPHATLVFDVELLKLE

Row | SMILES | Selectivity ratio [1] | pKd [2] | pKd [3] | pKd [4] | Selectivity ratio [5] | pKd [6] | Selectivity ratio [7] | deltaG [8] | pKd [9] | deltaH [10]
1 | COc1ccc(CC[C@H]2OC(=O)[C@@H]3CCCCN3C(=O)[C@@H](C3CCCCC3)c3cc(OC)c(OC)c(c3)OC[C@@H](O)[C@H](O)COc3cccc2c3)cc1OC | 1.8 | 6.29 | 8.05 | 8.30 | 103 | 8.16 | 4.4 | -11.1 kcal/mol | 7.66 | -11.3 kcal/mol
2 | COc1ccc(CC[C@@H](OC(=O)[C@@H]2CCCCN2C(=O)[C@H](c2cc(OC)c(OC)c(OC)c2)C2CCCCC2)c2cccc(OCC(=O)O)c2)cc1OC |  |  |  |  |  | 8.01 |  | -10.9 kcal/mol |  | -11.2 kcal/mol
